Assay results published in ChEMBL document CHEMBL1153955, “Indolylarylsulfones bearing natural and unnatural amino acids. Discovery of potent inhibitors of HIV-1 non-nucleoside wild type and resistant mutant strains reverse transcriptase and coxsackie B4 virus” (J Med Chem, 2009).

Key:
[1] = tested on: Respiratory syncytial virus; test: Antiviral activity against RSV Long in human HeLa cells assessed as protection against virus-induced cytopathicity; type: functional, organism-based
Outline: (§1)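 Confluent cell monolayers inoculated with 100 CCID₅₀ virus. After 1-2 h adsorption, residual virus removed and cultures incubated with varying compound concentrations. Cytopathicity scored once it reached completion in untreated infected controls. EC₅₀ = dose reducing virus-induced cytopathogenicity by 50%.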

[2] = tested on: Vesicular stomatitis virus; test: Antiviral activity against VSV in human HeLa cells assessed as protection against virus-induced cytopathicity; type: functional, organism-based
[3] = tested on: Human immunodeficiency virus 1; test: Antiviral activity against HIV1 3B in human CEM cells assessed as protection against virus-induced cytopathicity after 4 days; type: functional, organism-based; settings: Human immunodeficiency virus 1, 3B, CCRF-CEM, 96 h
Outline: (§2)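 CEM cells (~3 × 10⁵ cells/mL) infected with ~100 CCID₅₀ per mL of HIV-1 (IIIB) or HIV-2 (ROD), then seeded into wells containing compound dilutions. After 4 days at 37 °C, syncytium (giant cell) formation was examined microscopically. EC₅₀ = concentration protecting CEM cells from HIV cytopathicity by 50%.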

[4] = tested on: Human immunodeficiency virus 2; test: Antiviral activity against HIV2 ROD in human CEM cells assessed as protection against virus-induced cytopathicity after 4 days; type: functional, organism-based; settings: Human immunodeficiency virus 2, ROD, CCRF-CEM, 96 h; outline: as §2
[5] = tested on: L1210; test: Antiproliferative activity against mouse L1210 cells after 2 days; type: cell-based; settings: L1210, 48 h
Outline: (§3)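 Cells seeded at 5 × 10⁴ to 7.5 × 10⁴ cells/200 µL with or without serial compound dilutions; incubated at 37 °C for 2 days (L1210) or 3 days (Molt4/C8, CEM). Cell numbers counted with a Coulter counter. CC₅₀ = concentration reducing proliferation by 50% versus untreated controls, read from plots of cell number (% of control) against concentration. Means of at least two independent experiments.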

[6] = Antiproliferative activity against human Molt4/C8 cells after 3 days; type: cell-based; settings: MOLT-4, 72 h; outline: as §3
[7] = tested on: CCRF-CEM; test: Antiproliferative activity against human CEM cells after 3 days; type: cell-based; settings: 72 h; outline: as §3
[8] = biological target: Human immunodeficiency virus type 1 reverse transcriptase (Human immunodeficiency virus 1, UniProt Q72547); test: Inhibition of HIV1 reverse transcriptase p66/p51; settings: read-out: IC50
[9] = biological target: Human immunodeficiency virus type 1 reverse transcriptase (Human immunodeficiency virus 1, UniProt Q72547, L100I); test: Inhibition of HIV1 reverse transcriptase p66/p51 L100I mutant; settings: read-out: IC50
Outline: (§4)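 Substrate was 0.5 µg poly(rA)/oligo(dT) 10:1 (0.3 µM 3′-OH ends) with 10 µM [³H]dTTP, at 37 °C. Acid-precipitable radioactivity was counted on GF/C filters after TCA washes.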

[10] = biological target: Human immunodeficiency virus type 1 reverse transcriptase (Human immunodeficiency virus 1, UniProt Q72547, K103N); test: Inhibition of HIV1 reverse transcriptase p66/p51 K103N mutant; settings: read-out: IC50; outline: as §4
[11] = biological target: Human immunodeficiency virus type 1 reverse transcriptase (Human immunodeficiency virus 1, UniProt Q72547, Y181I); test: Inhibition of HIV1 reverse transcriptase p66/p51 Y181I mutant; settings: read-out: IC50; outline: as §4
[12] = Cytotoxicity against human HeLa cells assessed as drug level causing microscopically detectable alteration of normal cell morphology after 3 days; type: cell-based
Outline: (§5)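 Serial compound dilutions added to confluent HeLa or Vero monolayers. MCC = minimum concentration causing microscopically detectable alteration of cell morphology after 3 days of incubation.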

[13] = Cytotoxicity against african green monkey Vero cells assessed as drug level causing microscopically detectable alteration of normal cell morphology after 3 days; type: cell-based; settings: chlorocebus sabaeus; outline: as §5
[14] = tested on: Coxsackievirus B4; test: Antiviral activity against Coxsackievirus B4 in human HeLa cells assessed as protection against virus-induced cytopathicity; type: functional, organism-based; settings: Enterovirus B; outline: as §1
[15] = tested on: Coxsackievirus B4; test: Antiviral activity against Coxsackievirus B4 in african green monkey Vero cells assessed as protection against virus-induced cytopathicity; type: functional, organism-based; settings: Enterovirus B; outline: as §1
[16] = tested on: Human respirovirus 3; test: Antiviral activity against Parainfluenza virus type 3 in african green monkey Vero cells assessed as protection against virus-induced cytopathicity; type: functional, organism-based; settings: Human respirovirus 3, Vero; outline: as §1
[17] = tested on: Mammalian orthoreovirus 1; test: Antiviral activity against Reovirus 1 in african green monkey Vero cells assessed as protection against virus-induced cytopathicity; type: functional, organism-based; settings: Mammalian orthoreovirus 1, Vero; outline: as §1
[18] = tested on: Sindbis virus; test: Antiviral activity against Sindbis virus in african green monkey Vero cells assessed as protection against virus-induced cytopathicity; type: functional, organism-based; outline: as §1
[19] = tested on: Punta Toro virus; test: Antiviral activity against Punta Toro virus in african green monkey Vero cells assessed as protection against virus-induced cytopathicity; type: functional, organism-based; outline: as §1
[20] = Cytotoxicity against human HEL cells assessed as drug level causing microscopically detectable alteration of normal cell morphology after 3 days; type: cell-based
[21] = tested on: Human alphaherpesvirus 1; test: Antiviral activity against HSV1 KOS in human HEL cells assessed as protection against virus-induced cytopathicity; type: functional, organism-based; settings: Human alphaherpesvirus 1, KOS
[22] = tested on: Human alphaherpesvirus 2; test: Antiviral activity against HSV2 G in human HEL cells assessed as protection against virus-induced cytopathicity; type: functional, organism-based; settings: Human alphaherpesvirus 2, strain G; outline: as §1
[23] = tested on: Vaccinia virus; test: Antiviral activity against Vaccinia virus Lederle in human HEL cells assessed as protection against virus-induced cytopathicity; type: functional, organism-based; settings: Orthopoxvirus vaccinia
[24] = tested on: Vesicular stomatitis virus; test: Antiviral activity against VSV in human HEL cells assessed as protection against virus-induced cytopathicity; type: functional, organism-based
[25] = tested on: Human alphaherpesvirus 1; test: Antiviral activity against thymidine kinase deficient and acyclovir resistant HSV1 KOS in human HEL cells assessed as protection against virus-induced cytopathicity; type: functional, organism-based; settings: Human alphaherpesvirus 1, KOS
[26] = Cytotoxicity against MDCK cells assessed as drug level causing microscopically detectable alteration of normal cell morphology; type: cell-based, Canis lupus familiaris; settings: dog
[27] = Cytotoxicity against MDCK cells by MTS assay; type: cell-based, Canis lupus familiaris; settings: dog
[28] = tested on: Influenza A virus; test: Antiviral activity against influenza H1N1 virus in MDCK cells assessed as reduction of virus-induced cytopathicity by visual cytopathic effect scoring method; type: functional, organism-based
[29] = tested on: Influenza A virus; test: Antiviral activity against influenza H1N1 virus in MDCK cells assessed as reduction of virus-induced cytopathicity by MTS method; type: functional, organism-based
[30] = tested on: Influenza A virus H3N2; test: Antiviral activity against influenza H3N2 virus in MDCK cells assessed as reduction of virus-induced cytopathicity by visual cytopathic effect scoring method; type: functional, organism-based
[31] = tested on: Influenza A virus H3N2; test: Antiviral activity against influenza H3N2 virus in MDCK cells assessed as reduction of virus-induced cytopathicity by MTS method; type: functional, organism-based
[32] = tested on: Influenza B virus; test: Antiviral activity against influenza B virus in MDCK cells assessed as reduction of virus-induced cytopathicity by visual cytopathic effect scoring method; type: functional, organism-based
[33] = tested on: Influenza B virus; test: Antiviral activity against influenza B virus in MDCK cells assessed as reduction of virus-induced cytopathicity by MTS method; type: functional, organism-based
[34] = Cytotoxicity against feline CRFK cells by MTS assay; type: cell-based, Felis catus; settings: cat
[35] = tested on: Feline coronavirus; test: Antiviral activity against Feline coronavirus in feline […] cells assessed as inhibition of virus-induced cytopathicity; type: functional, organism-based; settings: Alphacoronavirus 1
[36] = tested on: Felid alphaherpesvirus 1; test: Antiviral activity against Feline herpesvirus in feline […] cells assessed as inhibition of virus-induced cytopathicity; type: functional, organism-based

Structure (SMILES)	EC50 [1]	MCC at 72 h [12]	MCC at 72 h [13]	EC50 [14]	EC50 [15]	EC50 [16]	EC50 [18]	EC50 [19]	MCC at 72 h [20]	EC50 [21]	EC50 [22]	EC50 [23]	EC50 [24]	EC50 [25]	MCC [26]	CC50 [27]	EC50 [28]	EC50 [31]	EC50 [32]	EC50 [33]	also measured
Cc1cc(C)cc(S(=O)(=O)c2c(C(=O)NCC(N)=O)[nH]c3ccc(Br)cc23)c1	20 µM	100 µM	100 µM	4 µM	> 20 µM	> 20 µM	> 20 µM	> 20 µM	100 µM	> 20 µM	> 20 µM	> 20 µM	> 20 µM	> 20 µM	20 µM	9.8 µM	> 4 µM	> 4 µM	> 4 µM	> 4 µM	EC50 [2]: > 20 µM; EC50 [3]: 0.0026 µM; EC50 [4]: 43 µM; IC50 [5]: 40 µM; IC50 [6]: 17 µM; IC50 [7]: 31 µM; IC50 [8]: 0.026 µM; IC50 [9]: 0.199 µM; IC50 [10]: 0.782 µM; IC50 [11]: 2.21 µM; EC50 [17]: > 20 µM; EC50 ([29]; Influenza A virus, H1N1, MDCK): > 4 µM; EC50 [30]: > 4 µM; CC50 [34]: 53 µM; EC50 [35]: > 20 µM; EC50 [36]: > 20 µM
Nc1ncnc2c1ncn2C[C@H](O)CO [(S)-DHPA]	> 250 µM	> 250 µM	> 250 µM	> 250 µM	> 250 µM	> 250 µM	> 250 µM	> 250 µM	–	–	–	–	–	–	–	–	–	–	–	–	EC50 [2]: > 250 µM; EC50 [17]: > 250 µM
NC12CC3CC(CC(C3)C1)C2 [AMANTADINE]	–	–	–	–	–	–	–	–	–	–	–	–	–	–	> 100 µM	> 100 µM	> 100 µM	75.3 µM	> 100 µM	> 100 µM	EC50 ([29]; Influenza A virus, H1N1, MDCK): > 100 µM; EC50 [30]: 100 µM
O=c1[nH]c(=O)n([C@H]2C[C@H](O)[C@@H](CO)O2)cc1/C=C/Br [BRIVUDINE]	–	–	–	–	–	–	–	–	> 250 µM	0.02 µM	29 µM	4 µM	> 250 µM	–	–	–	–	–	–	–	–
Nc1ccn(C[C@@H](CO)OCP(=O)(O)O)c(=O)n1 [CIDOFOVIR]	–	–	–	–	–	–	–	–	> 250 µM	2 µM	1 µM	20 µM	> 250 µM	1 µM	–	–	–	–	–	–	–
Nc1nc2c(ncn2COC(CO)CO)c(=O)[nH]1 [GANCICLOVIR]	–	–	–	–	–	–	–	–	> 100 µM	–	0.2 µM	> 100 µM	> 100 µM	–	–	–	–	–	–	–	CC50 [34]: > 100 µM; EC50 [35]: > 100 µM; EC50 [36]: 1.2 µM
NC(=O)c1ncn([C@@H]2O[C@H](CO)[C@@H](O)[C@H]2O)n1 [RIBAVIRIN]	10 µM	> 250 µM	> 250 µM	50 µM	≥ 250 µM	> 50 µM	250 µM	50 µM	> 250 µM	> 250 µM	250 µM	112 µM	125 µM	> 250 µM	> 100 µM	> 100 µM	900 µM	8.1 µM	4 µM	4.8 µM	EC50 ([29]; mdck): 8400 µM
CC(N)C12CC3CC(CC(C3)C1)C2 (stereo unspecified) [RIMANTADINE]	–	–	–	–	–	–	–	–	–	–	–	–	–	–	> 100 µM	> 100 µM	45 µM	> 100 µM	> 100 µM	> 100 µM	EC50 ([29]; Influenza A virus, H1N1, MDCK): 33.2 µM; EC50 [30]: > 100 µM
